Test results reported in publication PMC4586255 (DNA repair, 2010).
Residues, ends and D or L forms follow the SMILES beside them.

Assays:
PCNA = PCNA (Homo sapiens, UniProt P12004); test: Isothermal titration calorimetry of hEXO1 peptides with purified PCNA; format: binding; details: ITC, 30 °C, pH 7.5; 18 μM PCNA, 200 μM p22; no dilution effects in pure buffer
hEXO1 = details: hEXO1-hMLH1 interaction, ref [15], cited from earlier work
[1] = tested on: PCNA replication foci in NIH3T3 cells; format: cell-based, murine; details: for foci formation and co-localization with PCNA during S-phase: 24–48 h
In short: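 Murine NIH3T3 cells were kept in DMEM with 10% FBS and penicillin/streptomycin at 37 °C, 10% CO₂. Cells (2*10⁵ per glass-bottom dish) were seeded 24 h before ExGen500 co-transfection with 3 μg total plasmid (CFP-PCNA plus YFP fusion). Confocal imaging at 24–48 h. Co-transfected cells were counted and binned by pattern, e.g. "no foci" (diffuse CFP-PCNA, diffuse nuclear YFP).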

[2] = tested on: PCNA replication foci in HCT116 cells; test: Co-localization with PCNA in replication foci in HCT116 cells; format: cell-based; details: HCT116 cell line (hMLH1 deficient); Fig. S5
[3] = NIH3T3 cells co-transfected with CFP-PCNA

PCNA, sequence (P12004 whole entry): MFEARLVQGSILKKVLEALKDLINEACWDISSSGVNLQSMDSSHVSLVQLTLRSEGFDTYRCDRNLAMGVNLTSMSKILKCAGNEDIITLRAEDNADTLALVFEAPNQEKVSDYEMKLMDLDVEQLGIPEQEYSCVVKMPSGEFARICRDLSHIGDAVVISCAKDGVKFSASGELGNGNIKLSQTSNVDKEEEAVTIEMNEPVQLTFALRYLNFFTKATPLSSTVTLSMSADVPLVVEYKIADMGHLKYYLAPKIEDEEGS

Question: With CC[C@H](C)[C@H](NC(=O)[C@H](CCC(N)=O)NC(=O)[C@H](CC(C)C)NC(=O)CNC(=O)[C@@H]1CCCN1C(=O)[C@H](CCCCN)NC(=O)[C@@H](N)CC(N)=O)C(=O)N[C@@H](CCCCN)C(=O)N[C@@H](CC(C)C)C(=O)N[C@@H](CC(N)=O)C(=O)N[C@@H](CCC(=O)O)C(=O)N[C@@H](CC(C)C)C(=O)N[C@@H](Cc1c[nH]c2ccccc12)C(=O)N[C@@H](CCCCN)C(=O)N[C@@H](CC(N)=O)C(=O)N[C@@H](Cc1ccccc1)C(=O)NCC(=O)N[C@@H](Cc1ccccc1)C(=O)N[C@@H](CCCCN)C(=O)N[C@@H](CCCCN)C(=O)N[C@@H](CC(=O)O)C(=O)N[C@@H](CO)C(=O)O [hEXO1 p22] (H-NKPGLQIKLNELWKNFGFKKDS-OH; N-terminus and C-terminus assumed) as the molecule, how does the “heat exchange of binding reaction with PCNA” value (PCNA) read?
Answer: The value was “exothermic heat exchange”.

Question: What does the source list for hEXO1-hMLH1: hEXO1-hMLH1 complex?
Answer: exonuclease activity on heteroduplex substrate (hEXO1; heteroduplex substrate): inhibits exonuclease activity on a heteroduplex substrate; exonuclease activity on homoduplex substrate (hEXO1; homoduplex substrate): did not inhibit exonuclease activity on a homoduplex substrate

Question: For “hMSH6: fusion protein, CFP or YFP tagged MMR protein”, which “foci formation and co-localization with PCNA during S-phase” value [1, 3] is on record?
Answer: The value was “form PCNA co-localizing foci throughout S-phase”.

Question: With human exonuclease 1 [YFP-hEXO1] as the molecule, how does the “Small foci (CFP-PCNA)” value ([1]; CFP channel (CFP-PCNA) in cells co-expressing the hEXO1 protein, early S-phase foci, 50 co-transfected cells) read?
Answer: Its value is 28%.

Question: What about the “Large foci (CFP-PCNA)” value ([1]; CFP channel (CFP-PCNA) in cells co-expressing the hEXO1 protein, late S-phase foci, 50 co-transfected cells) of the same molecule?
Answer: The value was 12%.

Question: What about the “Mid Foci (CFP-PCNA)” value ([1]; CFP channel (CFP-PCNA) in cells co-expressing the hEXO1 protein, mid S-phase foci, 50 co-transfected cells) of the same molecule?
Answer: The value was 14%.

Question: And the “cells showing diffuse nuclear staining” value [1, 3]?
Answer: The value was 40%.

Question: And the “foci formation and co-localization with PCNA during S-phase” value [1, 3]?
Answer: The value was “co-localize in discrete nuclear foci”.

Question: What about the sub-cellular localization ([1]; NIH3T3 cells, confocal imaging) of the same molecule?
Answer: Its sub-cellular localization is “only rarely observed in the cytoplasm”.

Question: And the “co-localization with PCNA in replication foci” value [2]?
Answer: The value was “co-localize with PCNA in replication foci in the HCT116 cell line”.
